# Source: PubChem (several laboratories)
# Only some compounds are listed: those with a hit (about 6.7% of all), similar ones and a draw of the others.
# PREPL inhibitor: inhibits the human prolyl oligopeptidase-like enzyme; 0.68% of 320,000 active; AID 2751; recombinant PREPL, fluorescence polarization activity-based probe; inhibition, % at 5.96 µM; Q4J6C6; in the data active means inhibition above about 43%
# Target sequence (Q4J6C6 whole entry, looked up): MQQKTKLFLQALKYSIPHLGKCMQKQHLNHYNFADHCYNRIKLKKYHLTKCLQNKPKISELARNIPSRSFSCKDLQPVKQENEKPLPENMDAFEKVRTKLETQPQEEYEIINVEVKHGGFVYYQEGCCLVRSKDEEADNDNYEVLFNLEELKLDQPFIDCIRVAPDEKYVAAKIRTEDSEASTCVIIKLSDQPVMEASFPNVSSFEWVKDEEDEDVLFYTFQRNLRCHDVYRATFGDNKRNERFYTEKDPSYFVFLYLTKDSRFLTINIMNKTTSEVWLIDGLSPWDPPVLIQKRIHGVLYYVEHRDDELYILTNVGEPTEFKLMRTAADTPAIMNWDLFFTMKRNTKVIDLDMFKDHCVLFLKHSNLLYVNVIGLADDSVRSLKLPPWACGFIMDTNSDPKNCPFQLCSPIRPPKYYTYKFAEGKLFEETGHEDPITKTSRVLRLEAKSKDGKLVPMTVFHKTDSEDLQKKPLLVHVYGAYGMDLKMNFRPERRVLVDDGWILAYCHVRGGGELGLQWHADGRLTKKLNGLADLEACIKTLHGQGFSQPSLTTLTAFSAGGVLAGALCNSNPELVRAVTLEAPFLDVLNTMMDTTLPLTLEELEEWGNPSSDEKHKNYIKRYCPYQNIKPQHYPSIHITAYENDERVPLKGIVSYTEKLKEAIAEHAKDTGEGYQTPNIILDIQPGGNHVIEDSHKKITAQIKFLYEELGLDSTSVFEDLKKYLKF
# GRIN3A LBD mod: modulates the human NR3A ligand-binding domain; NR3A LBD differential scanning fluorimetry, Tm shift; 0% = protein alone, 100% = glycine-bound protein; Tm shift relative to glycine control, % at 25 µM; AID 1259313; 2.5% of 340,000 active;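 active means melting temperature shift of at least 10% of the positive control shift, at one fixed dose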
# CSC inhib: blocks cancer stem cells | cancer stem cell-like cells viability, luminescence | inhibition, % at 7.5 µM | 1.1% of 300,000 active; in the data active means inhibition above about 75%; tested in HMLE shEcad cells
# CHOP inh: CHOP inhibition in unfolded protein response | AID 2732 | CHO-K1 CHOP-promoter luciferase, tunicamycin-induced, 15-18 h | inhibition, % at 10 µM | 3.8% of 220,000 active;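 active means compounds that reduced the stress-induced luciferase reporter signal by more than about 70% of percent inhibition, limit read from the data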
# Beta apoptosis: blocks beta cell apoptosis. AID 435005. INS-1E cytokine-induced death, ATP luminescence, 48 h; percent of positive-control rescue, neutral wells zero. protection from apoptosis, % (test concentration not listed). 0.8% of 300,000 active;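 active means Every replicate reaches about 75%, or at least half do and their mean reaches it too, limit read from the data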;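 further: higher means more ATP so stronger rescue from cytokine killing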
# T cruzi inh: blocks replication of Trypanosoma cruzi; T. cruzi beta-gal in NIH3T3, luminescence, 90 h; 1.4% of 300,000 active; inhibition, % (test concentration not listed); AID 1885;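 active means mean inhibition across valid replicates above about 55%, limit read from the data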;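 further: signal also drops with host cell toxicity which is not excluded here; higher percent means less beta-gal luminescence so fewer parasites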
#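 System: mouse NIH/3T3 fibroblasts infected with β-gal-expressing T. cruzi Tulahuen C4 / Input: NIH/3T3 cells, 5,000 per well / Buffer or medium: Low-serum DMEM with 2% FBS / Probe or stimulus: 5000 reporter trypomastigotes per well / Schedule: ≥90 h infection period, 3 h prior cell attachment / Measured by: GalScreen luminescence, 60 min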
# A number is an active result; 0 = inactive; ? = inconclusive; - = not tested or not shown.
SMILES,PREPL inhibitor,GRIN3A LBD mod,CSC inhib,CHOP inh,Beta apoptosis,T cruzi inh
CCC(=O)OC1CC(C)N(C(=O)c2ccccc2)c2ccc(C)cc21 (centres undefined),0,0,0,0,0,0
O=C(CCN1C(=O)S/C(=C\c2ccccc2)C1=O)NC1CCS(=O)(=O)C1 (centres undefined),0,0,0,-,0,0
CCCCOc1ccc(S(=O)(=O)N2CCCCCC2)cc1,0,0,0,91.0,0,0
COc1cc(-c2nnc(SCC(=O)c3cc(C)n(CC4CCCO4)c3C)o2)cc(OC)c1OC (centres undefined),0,0,0,0,0,0
O=C(N/N=C/c1ccc(Cl)c([N+](=O)[O-])c1)C1CC1,0,0,0,0,0,0
CC(=O)c1c(N2CCOCC2)nc2ccc(Cl)cc2c1-c1ccccc1,0,0,0,0,0,0
CC(=O)Nc1ccc(NC(=O)Nc2ccccc2)cc1,0,19,0,-,0,0
O=C(CCc1ccccc1F)N1CCN(c2ccc(C(F)(F)F)cn2)CC1,0,0,0,-,0,0
CCOc1ccc(NC(=S)N(CCOC)C2CCN(C(C)C)CC2)cc1,0,10,0,-,0,0
CC1(c2cccc(Br)c2)NC(=O)N(CC(=O)Nc2ccc3c(c2)OCCO3)C1=O (centres undefined),0,0,0,-,0,-
O=C(/C=C/c1ccc(O)cc1)c1ccc(NC2=C(N3CCCCC3)C(=O)c3ccccc3C2=O)cc1,0,0,90,0,0,0
Cc1cc(C(=O)Nc2ccncc2)ccc1[N+](=O)[O-],0,0,0,-,0,?
Clc1ccc(CSc2nnc(-c3cccnc3)n2Cc2ccco2)c(Cl)c1,0,0,86,0,0,0
c1ccc2c(c1)nc(N1CCOCC1)c1ccccc12,0,0,0,0,0,0
Cc1ccc(-c2nnn(CC(=O)NC3CCN(Cc4ccccc4)CC3)n2)cc1,0,0,0,0,0,66
CN(C)CCN(C(=O)c1cc(Cl)sc1Cl)c1nc2ccc(F)cc2s1,0,0,0,0,0,56.1
CCc1nc(N)nc(N)c1-c1ccc(N(C)Cc2ccccc2)c([N+](=O)[O-])c1,-,12.6,-,-,-,-
N#Cc1cccc(NC(=O)CSc2nnc(-c3n[nH]c4ccccc34)o2)c1,0,71,0,0,0,0
Cc1ccc(S(=O)(=O)NCCC(=O)Nc2ccc(Cl)c(Cl)c2)cc1,0,10,0,83,0,0
CCOC(=O)c1ccc(-n2c(C)nc3c(cnn3-c3ccc(Cl)cc3)c2=O)cc1,0,0,0,76,0,0
CC(C(=O)Nc1ccc(C(=O)O)cc1)N1C(=O)c2ccccc2C1=O (centres undefined),0,0,0,0,0,0
Cc1ccc(C)c(NC(=S)NCCN(C2CCCCC2)C2CCCC2)c1,0,0,0,0,0,0
Cc1ccc(S(=O)(=O)N2CCN(C(=O)CSc3ccc(Cl)cc3)CC2)cc1,0,0,0,-,0,0
CCCNC(=O)c1cc(S(=O)(=O)N2CCc3ccccc32)cn1C,0,0,0,-,0,0
CCCC1(c2ccccc2)NC(=O)N(CC(=O)Nc2sc(-c3ccccc3)cc2C(=O)OCC)C1=O (centres undefined),0,0,0,85,0,0
SMILES,PREPL inhibitor,GRIN3A LBD mod,CSC inhib,CHOP inh,Beta apoptosis,T cruzi inh
O=C(NCC(c1ccco1)N1CCCC1)c1ccc(Cl)c(S(=O)(=O)N2CCc3ccccc32)c1 (centres undefined),0,0,-,-,75,-
O=C(CSc1ccc(Cl)cc1)NNC(=O)c1ccco1,0,0,0,-,0,0
O=C(CN1C(=O)NC2(CCCCCC2)C1=O)Nc1ccc2c(c1)CCC2,0,0,0,0,0,0
S=C(N/N=C/c1ccc(Cl)c(Cl)c1)Nc1ccccc1Cl,0,37.9,0,0,0,0
CCn1nc(C)c(CN2CCCC(CO)(Cc3cccc(Cl)c3)C2)c1C (centres undefined),0,0,0,0,0,55
Cc1ccc(C2CC2C(=O)NNC(=S)Nc2cccc(C)c2)cc1 (centres undefined),0,0,0,0,0,0
CC(C)(C)c1ccc(C(=O)Nc2ccc(C(=O)NCc3cccnc3)cc2)cc1,0,0,0,-,113,0
Cc1ccc(S(=O)(=O)N2CCCC(c3nc4c(nnn4Cc4ccc5c(c4)OCCO5)c(=O)[nH]3)C2)cc1 (centres undefined),0,0,0,-,0,0
S=C(Nc1cccc(Cl)c1)N(CCCN1CCCC1)Cc1cccn1Cc1ccc(Cl)cc1,0,0,96,0,0,0
N#CC1=C(N)NC(SCc2ccc(Br)cc2)=C(C#N)C12CCCCC2,0,11,0,93,0,66
CCC1=Nc2cc(C(=O)NCCCOC)ccc2Sc2ccccc21,0,0,0,-,0,56.1
CC12CCC(C(=O)CC1=O)C2(C)C (centres undefined),-,0,-,-,-,-
Cc1cc(C)c(C)c(C(=O)CSc2nnc(-c3ccc4[nH]c(C)c(C)c4c3)o2)c1C,0,0,0,71,0,55
CCOc1cccc(NC(=O)c2cccc(F)c2)c1,0,10,0,0,0,0
O=C(NC(=S)Nn1cnc2c(cnn2-c2ccccc2)c1=O)c1ccc(Cl)cc1,0,0,0,0,0,0
COc1cccc(N2C(=NC(=O)C3CCCO3)SC3CS(=O)(=O)CC32)c1 (centres undefined),0,0,0,-,0,0
CCC(CC)CN1C(N(C)C)=NC[C@@H]1CC(C)C,0,0,0,-,0,-
O=C(CN1CCC(NC(=O)Nc2ccccc2)CC1)Nc1ccccc1F,0,0,0,-,0,0
CC(C)c1c(C(=O)N/N=C/c2cccc(OCc3ccccc3)c2)nnn1-c1nonc1N,0,24,0,-,0,0
C[C@H]1CN([C@@H](C)CO)C(=O)c2cccc(NC(=O)C3CC3)c2O[C@H]1CN(C)S(=O)(=O)c1ccccc1,0,0,0,-,0,-
c1cc[n+](CCC[n+]2ccccc2)cc1,0,0,0,-,0,0
CC(=O)c1ccc(NC(=O)Nc2ccc(Cl)cc2)cc1,0,31,0,78,0,0
O=[N+]([O-])c1cc(O)c2ncccc2c1,0,0,0,0,-,0
CCOC(=O)CCNC(=O)N1CCCC(N(C)CCc2ccc(OC)c(OC)c2)C1 (centres undefined),0,0,0,-,-,0
O=C(CCN1C(=O)C2C3CCC(C3)C2C1=O)OCC(=O)c1ccc(Cl)cc1 (centres undefined),-,0,0,-,0,0
SMILES,PREPL inhibitor,GRIN3A LBD mod,CSC inhib,CHOP inh,Beta apoptosis,T cruzi inh
CCOC(=O)c1c(NC(=O)N/N=C/c2ccccc2OCC)sc(C(C)=O)c1C,-,0,-,0,-,68
Cc1ccc(C)c(N2CCN(C(=S)NC3CCCCC3)CC2)c1,0,0,0,79,0,0
NNc1nc(-c2ccccc2Cl)nc2sc3c(c12)CCCC3,0,0,76,0,0,0
CCCCNC(=O)c1cc2c(=O)n3cccc(C)c3nc2n(Cc2ccccc2)c1=N,0,0,-,0,-,60
Cc1ccc(-c2cn(S(=O)(=O)c3ccc(C)cc3)nc2N)cc1,0,0,-,79,-,0
CC1=NN(c2ccccc2)C(=O)/C1=C/c1c(O)n(-c2ccc(F)cc2)[nH]c1=O,0,11,87,0,0,0
CC1CC(C)CN(CCOCCSc2ccccc2)C1 (centres undefined),0,0,0,0,0,60
O=C(CSc1nc2ccccc2c(=O)n1-c1ccccc1)c1c[nH]c2ccccc12,0,18.2,-,76.1,0,0
